{"data": "Experimental data pooled from the literature", "target": "Rho-associated protein kinase 2 (ROCK2, Homo sapiens, UniProt O75116)", "note": "Lines come from different studies, so protocols differ."}
{"SMILES": "N#Cc1ccc(NC(=O)Nc2ccccc2)cc1", "read-out": "cell-free assay", "technique": "competition with immobilised ligand", "concentration": "25 µM", "endpoint": "remaining binding", "value": "63%"}
{"SMILES": "C#Cc1cnc(Nc2ccnc(CO)c2)nc1Nc1ccccc1S(C)(=O)=NC#N (stereo not drawn)", "read-out": "cell-free assay", "concentration": "1 µM", "endpoint": "remaining signal", "value": "49%"}
{"SMILES": "CCCCC(=O)Nc1ccc(-c2ccc3ncn(CCC)c(=O)c3c2)cn1", "read-out": "binding", "technique": "competition with immobilised ligand", "concentration": "0.5 µM", "endpoint": "remaining binding", "value": "100%"}
{"SMILES": "C#Cc1cc(-c2cc(Nc3nc(N[C@@H](C)c4ccc(F)cn4)ncc3Cl)n[nH]2)ccc1C=O", "read-out": "enzyme activity", "mode": "inhibitor", "concentration": "0.2 µM", "endpoint": "inhibition", "value": "5.91%"}
{"SMILES": "Cc1cc(O)c(-c2ccc([C@@H](C)CN(C)C)cc2)c2c1[nH]c(=O)c1sccc12", "read-out": "enzyme activity", "mode": "inhibitor", "concentration": "0.1 µM", "endpoint": "inhibition", "value": "14.6%"}
{"SMILES": "CC#CC(=O)N1CCC[C@H]1c1nc(-c2ccc(C(=O)Nc3ccccn3)cc2)c2c(N)nccn12", "read-out": "enzyme activity", "mode": "inhibitor", "concentration": "1 µM", "endpoint": "inhibition", "value": "29%"}
{"SMILES": "CN1CCN(C(=O)c2ccc(NC(=O)Nc3ccc(N(C)c4ccnc(Nc5ccc(CS(C)(=O)=O)cc5)n4)cc3)cc2)CC1", "read-out": "binding", "concentration": "1 µM", "endpoint": "remaining binding", "value": "1.5%"}
{"SMILES": "C=CC(=O)N1CCC[C@@H](n2nc(-c3ccc(Oc4ccccc4)cc3)c3c(N)ncnc32)C1", "read-out": "enzyme activity", "mode": "inhibitor", "concentration": "1 µM", "endpoint": "inhibition", "value": "0%"}
{"SMILES": "C[C@H]1CC[C@H](n2c3cnccc3c3cnc(Nc4ccc5c(n4)CCN(C(=O)CO)C5)nc32)CC1", "read-out": "cell-free assay", "concentration": "1 µM", "endpoint": "remaining signal", "value": "95%"}
